Measured values reported in ChEMBL document CHEMBL4196178, “Structure-Based Drug Design of Potent Pyrazole Derivatives against Rhinovirus Replication” (J Med Chem, 2018).
Activity calls are given as the source filed them. The calls are words filed in the database; no cut-off is given here.

Experiments:
rhinovirus B14 [1] = experiment: Antiviral activity against Rhinovirus B14 infected in human HeLa Rh cells assessed as reduction in viral replication at 1 uM administered at the time of infection measured after 8 hrs post infection by RT-qPCR analysis; type: functional, organism-based
Summary of the method: (§1)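 HeLa Rh cells adhered overnight, then given 1 µM compound 2 h before, at, or 2, 4 or 6 h after RV-B14 infection. Untreated infected cells served as controls. Cells lysed at 8 h post-infection, DNases heat-inactivated at 75 °C for 15 min. Intracellular viral RNA measured by SYBR one-step qRT-PCR against a gBlock standard series, reported as genome equivalents per sample.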

[2] = Cytotoxicity against human HeLa Rh cells assessed as reduction in cell viability after 3 days by MTS assay; type: cell-based
rhinovirus B14 [3] = experiment: Antiviral activity against Rhinovirus B14 infected in human HeLa Rh cells assessed as reduction in viral replication at 1 uM administered at >= 2 hrs post infection measured after 8 hrs post infection by RT-qPCR analysis; type: functional, organism-based; summary of the method: as §1
CHO-K1 [4] = experiment: Genotoxicity in CHOK1 cells assessed as increase in micronucleated cell rates at 1 to 100 uM after 3 hrs in presence of Sprague-Dawley rat S9 fraction and cytokinesis blocking agent cytochalasin B by Giemsa-staining based assay; type: toxicity, Cricetulus griseus; conditions: chinese hamster, s9, 3 h
Summary of the method: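 CHO-K1 cells were seeded at 100,000 cells/ml and pre-incubated 24 h. S9 mix from Aroclor 1254-treated male Sprague-Dawley rat liver (1% S9, 0.5 mM G6P, 0.4 mM NADP) was added at 10%, and compound (1–100 μM) was given in duplicate for 3 h at 37 °C. Controls were medium, 1% DMSO and benzo-a-pyrene 5 µg/ml. Cells then had 21 h in 3 µg/ml cytochalasin B and Giemsa staining. Micronuclei were counted in 1000 binucleated cells per well at doses with CI% decrease <55 ± 5%, and compared by χ² test.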

CHO-K1 [5] = experiment: Genotoxicity in CHOK1 cells assessed as increase in micronucleated cell rates at 1 to 100 uM after 3 hrs in absence of Sprague-Dawley rat S9 fraction and presence of cytokinesis blocking agent cytochalasin B by Giemsa-staining based assay; type: toxicity, Cricetulus griseus; conditions: chinese hamster, cho-k1, 3 h
Summary of the method: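 CHO-K1 cells were seeded at 100,000 cells/ml and pre-incubated 24 h, then exposed in duplicate to compound (1–100 μM) for 3 h at 37 °C without S9. Controls were medium, 1% DMSO and mitomycin C 0.6 µg/ml. Cells then had 21 h in 3 µg/ml cytochalasin B, followed by methanol fixation and 10% Giemsa. Micronuclei were counted in 1000 binucleated cells per well, restricted to doses with CI% decrease <55 ± 5%, and compared by χ² test.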

[6] = biological target: T1, VP1 capsid protein (Human rhinovirus sp.) (UniProt Q7T664); experiment: Inhibition of Rhinovirus B14 capsid infected in human HeLa Rh cells assessed as reduction in viral replication at 1 uM administered 2 hrs before infection measured after 8 hrs post infection by RT-qPCR analysis; type: cell-based; summary of the method: as §1
T1 sequence (whole entry): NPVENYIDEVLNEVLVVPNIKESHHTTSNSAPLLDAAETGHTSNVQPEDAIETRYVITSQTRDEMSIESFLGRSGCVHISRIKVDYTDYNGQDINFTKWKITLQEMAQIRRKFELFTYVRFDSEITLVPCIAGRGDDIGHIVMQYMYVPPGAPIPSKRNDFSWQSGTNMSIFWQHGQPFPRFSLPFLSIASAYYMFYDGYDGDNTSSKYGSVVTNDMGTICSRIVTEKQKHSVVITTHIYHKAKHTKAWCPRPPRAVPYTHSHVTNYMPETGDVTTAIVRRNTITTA

[7] = Selectivity index, ratio of CC50 for human HeLa Rh cells to EC50 for Rhinovirus B14 capsid infected in human HeLa Rh cells; type: toxicity, cell-based; conditions: read-out: Ratio CC50/EC50
Summary of the method: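 SI = CC₅₀/EC₅₀ for RV-B14 in HeLa Rh cells, both from the same 3-day 35 °C MTS CPE assay. CC₅₀ was obtained by light-microscope scoring of compound-treated uninfected cells, and EC₅₀ from MTS dose-response. Both values were derived by logarithmic interpolation and reported as median ± median absolute deviation.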

[8] = biological target: T1, VP1 capsid protein (Human rhinovirus sp.); experiment: Inhibition of Rhinovirus B14 capsid infected in human HeLa Rh cells assessed as number of wells with full cytopathic effect at 4 times EC50 concentration after 1st passage measured after 3 days by MTS assay relative to control; type: cell-based; parameters: scale not given: the % may be the effect or the level left
Summary of the method: (§2)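 Confluent HeLa cells were infected with wild-type RV-B14 with compound present at 1x, 2x or 4x in vitro EC₅₀, n=4 wells. Supernatant was diluted 1:10 onto fresh HeLa cells with compound, for four passages. Value is percentage of wells with full CPE.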

[9] = biological target: T1, VP1 capsid protein (Human rhinovirus sp.); experiment: Inhibition of Rhinovirus B14 capsid infected in human HeLa Rh cells assessed as number of wells with full cytopathic effect at 4 times EC50 concentration after 4th passage measured after 3 days by MTS assay relative to control; type: cell-based; parameters: scale not given: the % may be the effect or the level left; summary of the method: as §2
[10] = biological target: T1, VP1 capsid protein (Human rhinovirus sp.); experiment: Inhibition of capsid of VP1 C199W mutant harboring Rhinovirus B14 assessed as reduction of virus induced cytopathic effect at 1 times EC50 concentration after 4th passage measured after 3 days by MTS assay
[11] = biological target: T1, VP1 capsid protein (Human rhinovirus sp.); experiment: Inhibition of Rhinovirus B14 capsid infected in human HeLa Rh cells assessed as number of wells with full cytopathic effect at EC50 concentration after 1st passage measured after 3 days by MTS assay relative to control; type: cell-based; parameters: scale not given: the % may be the effect or the level left; summary of the method: as §2
[12] = biological target: T1, VP1 capsid protein (Human rhinovirus sp.); experiment: Inhibition of Rhinovirus B14 capsid infected in human HeLa Rh cells assessed as number of wells with full cytopathic effect at 2 times EC50 concentration after 4th passage measured after 3 days by MTS assay relative to control; type: cell-based; parameters: scale not given: the % may be the effect or the level left; summary of the method: as §2
[13] = biological target: T1, VP1 capsid protein (Human rhinovirus sp.); experiment: Inhibition of Rhinovirus B14 capsid infected in human HeLa Rh cells assessed as number of wells with full cytopathic effect at 2 times EC50 concentration after 3rd passage measured after 3 days by MTS assay relative to control; type: cell-based; parameters: scale not given: the % may be the effect or the level left; summary of the method: as §2
[14] = biological target: T1, VP1 capsid protein (Human rhinovirus sp.); experiment: Inhibition of Rhinovirus B14 capsid infected in human HeLa Rh cells assessed as number of wells with full cytopathic effect at EC50 concentration after 4th passage measured after 3 days by MTS assay relative to control; type: cell-based; parameters: scale not given: the % may be the effect or the level left; summary of the method: as §2
[15] = biological target: T1, VP1 capsid protein (Human rhinovirus sp.); experiment: Inhibition of Rhinovirus B14 capsid infected in human HeLa Rh cells assessed as number of wells with full cytopathic effect at 2 times EC50 concentration after 1st passage measured after 3 days by MTS assay relative to control; type: cell-based; parameters: scale not given: the % may be the effect or the level left; summary of the method: as §2
[16] = biological target: T1, VP1 capsid protein (Human rhinovirus sp.); experiment: Inhibition of Rhinovirus B14 capsid infected in human HeLa Rh cells assessed as number of wells with full cytopathic effect at EC50 concentration after 2nd passage measured after 3 days by MTS assay relative to control; type: cell-based; parameters: scale not given: the % may be the effect or the level left; summary of the method: as §2
[17] = biological target: T1, VP1 capsid protein (Human rhinovirus sp.); experiment: Inhibition of capsid of VP1 A150V mutant harboring Rhinovirus B14 assessed as reduction of virus induced cytopathic effect at 4 times EC50 concentration after 4th passage measured after 3 days by MTS assay
[18] = biological target: T1, VP1 capsid protein (Human rhinovirus sp.); experiment: Inhibition of capsid of VP1 N105S mutant harboring Rhinovirus B14 assessed as reduction of virus induced cytopathic effect at 2 times EC50 concentration after 4th passage measured after 3 days by MTS assay
[19] = biological target: T1, VP1 capsid protein (Human rhinovirus sp.); experiment: Inhibition of Rhinovirus B14 capsid infected in human HeLa Rh cells assessed as number of wells with full cytopathic effect at EC50 concentration after 3rd passage measured after 3 days by MTS assay relative to control; type: cell-based; parameters: scale not given: the % may be the effect or the level left; summary of the method: as §2
rhinovirus B14 [20] = experiment: Inhibition of Rhinovirus B14 capsid infected in human HeLa Rh cells assessed as number of wells with full cytopathic effect at 4 times EC50 concentration after 2nd passage measured after 3 days by MTS assay relative to control; type: functional; parameters: scale not given: the % may be the effect or the level left; summary of the method: as §2
[21] = biological target: T1, VP1 capsid protein (Human rhinovirus sp.); experiment: Inhibition of Rhinovirus B14 capsid infected in human HeLa Rh cells assessed as number of wells with full cytopathic effect at 4 times EC50 concentration after 3rd passage measured after 3 days by MTS assay relative to control; type: cell-based; parameters: scale not given: the % may be the effect or the level left; summary of the method: as §2
[22] = biological target: T1, VP1 capsid protein (Human rhinovirus sp.); experiment: Inhibition of Rhinovirus B14 capsid infected in human HeLa Rh cells assessed as number of wells with full cytopathic effect at 2 times EC50 concentration after 2nd passage measured after 3 days by MTS assay relative to control; type: cell-based; parameters: scale not given: the % may be the effect or the level left; summary of the method: as §2

## Cn1cc(-c2ccc(C[C@H](O)c3ccc(-n4cncn4)cc3)c([N+](=O)[O-])c2)cn1
Rhinovirus B14 [1]
  Activity: Active
[2]
  CC50 at 72 h: > 342 µM
Rhinovirus B14 [3]
  Activity: inactive
CHO-K1 [4]
  Activity: Non-Toxic
CHO-K1 [5]
  Activity: Non-Toxic
[6]
  inhibition: Active
[7]
  selectivity ratio: > 5700

## O=[N+]([O-])c1cc(F)ccc1CC(O)c1ccc(-n2cccn2)cc1 (racemic)
[2]
  CC50 at 72 h: > 100 µM
[7]
  selectivity ratio: > 12

## Cn1nc(C(F)(F)F)cc1-c1ccc(CC(O)c2ccc(-n3cccn3)cc2)c([N+](=O)[O-])c1 (racemic)
[2]
  CC50 at 72 h: 14 µM
[7]
  selectivity ratio: 29

## Cn1nc(C(F)(F)F)cc1-c1ccc(CC(O)c2ccc(-n3cncn3)cc2)c([N+](=O)[O-])c1 (racemic)
[2]
  CC50 at 72 h: 21 µM

## O=[N+]([O-])c1cc(Br)ccc1CC(O)c1ccc(-n2cncn2)cc1 (racemic)
[2]
  CC50 at 72 h: 39 µM
[7]
  selectivity ratio: 156

## Cc1noc(C)c1-c1ccc(CC(O)c2ccc(-n3cccn3)cc2)c([N+](=O)[O-])c1 (racemic)
[2]
  CC50 at 72 h: 14 µM

## O=[N+]([O-])c1cc(-c2cccs2)ccc1CC(O)c1ccc(-c2ccncc2)cc1 (racemic)
[2]
  CC50 at 72 h: > 248 µM
[7]
  selectivity ratio: > 191

## Cn1cc(-c2ccc(C[C@@H](O)c3ccc(-n4cccn4)cc3)c([N+](=O)[O-])c2)cn1
[2]
  CC50 at 72 h: > 342 µM
[7]
  selectivity ratio: > 136

## O=[N+]([O-])c1cc(-c2ccco2)ccc1CC(O)c1ccc(-c2ccncc2)cc1 (racemic)
[2]
  CC50 at 72 h: > 86 µM
[7]
  selectivity ratio: > 72

## Cn1cc(-c2ccc(CC(O)c3ccc(-n4cncn4)cc3)c([N+](=O)[O-])c2)cn1 (racemic)
[8]
  Activity: 0%
[9]
  Activity: 0%
[10]
  inhibition: Active
[11]
  Activity: 0%
Rhinovirus B14 [1]
  Activity: Active
[12]
  Activity: 50%
[13]
  Activity: 25%
[14]
  Activity: 100%
[15]
  Activity: 0%
[16]
  Activity: 50%
[17]
  inhibition: inactive
[2]
  CC50 at 72 h: 256 to 699 µM
Rhinovirus B14 [3]
  Activity: inactive
[6]
  inhibition: Active
[18]
  inhibition: Active
[19]
  Activity: 75%
Rhinovirus B14 [20]
  Activity: 0%
[7]
  selectivity ratio: 1420 to 3880
[21]
  Activity: 0%
[22]
  Activity: 0%
